# Assay results: ChEMBL document CHEMBL1157170, “Novel 5-azaindolocarbazoles as cytotoxic agents and Chk1 inhibitors” (Bioorg Med Chem, 2008)
# Calls of active or inactive are those of the source. The calls are words filed in the database; no cut-off is given here.
# Columns and labels:
# L1210 [1] = assay: Antiproliferative activity against mouse L1210 cells after 48 hrs by microculture tetrazolium assay; assay type: functional, cell-based; details: L1210, 48 h
# Procedure, shortened: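 L1210 cells grown in RPMI 1640 with 10% fetal calf serum, 2 mM L-glutamine, penicillin/streptomycin and 10 mM Hepes (pH 7.4). Exposed for 48 h (four doubling times) to nine serial dilutions, each in triplicate. Read-out was microculture tetrazolium assay. IC50 is the concentration that cut optical density by 50% versus untreated controls.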
# [2] = biological target: T1, Serine/threonine-protein kinase Chk1 (Homo sapiens) (UniProt O14757); assay: Inhibition of human Chk1 expressed in sf9-baculovirus system at 10 uM
# T1 sequence (whole entry): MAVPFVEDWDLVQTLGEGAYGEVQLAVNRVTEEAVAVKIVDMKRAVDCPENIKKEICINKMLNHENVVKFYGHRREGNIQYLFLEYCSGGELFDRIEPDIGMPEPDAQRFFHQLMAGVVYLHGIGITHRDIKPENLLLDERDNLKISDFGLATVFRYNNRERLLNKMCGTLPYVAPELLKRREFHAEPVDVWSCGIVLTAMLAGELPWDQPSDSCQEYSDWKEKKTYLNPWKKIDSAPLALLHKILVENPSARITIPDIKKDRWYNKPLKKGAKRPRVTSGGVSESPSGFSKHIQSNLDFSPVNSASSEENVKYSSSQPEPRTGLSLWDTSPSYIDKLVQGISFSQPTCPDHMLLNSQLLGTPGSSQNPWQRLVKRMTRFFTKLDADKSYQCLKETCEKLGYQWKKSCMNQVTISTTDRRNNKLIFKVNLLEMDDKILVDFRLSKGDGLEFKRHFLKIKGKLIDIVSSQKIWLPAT
# [3] = biological target: T2, Serine/threonine-protein kinase Chk1 (Homo sapiens, UniProt O14757); assay: Inhibition of human Chk1 expressed in sf9-baculovirus system
# T2 sequence (O14757 whole entry): T1 sequence (whole entry)
# Procedure, shortened: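 Kinase was GST-tagged Chk1 purified from extracts of Sf9 cells infected with a GST-Chk1 baculovirus. Assay format followed a published method.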
# L1210 [4] = assay: Cell cycle arrest in mouse L1210 cells by accumulation at G2M phase at 5 uM after 21 hrs by flow cytometry; assay type: functional
# Procedure, shortened: (§1)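 L1210 cells at 2.5 × 10⁵ cells/mL incubated 21 h with various compound concentrations. Fixed in 70% ethanol, washed, then stained 30 min in D-PBS containing RNAse and propidium iodide. DNA content analysed by flow cytometry.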
# HT-29 = assay: Antiproliferative activity against human HT29 cells after 96 hrs by microculture tetrazolium assay; details: HT-29, 96 h
# L1210 [5] = assay: Cell cycle arrest in mouse L1210 cells by accumulation at G2M phase at 1 uM after 21 hrs by flow cytometry; assay type: functional; procedure, shortened: as §1
# L1210 [6] = assay: Cell cycle arrest in mouse L1210 cells by accumulation at G1 phase at 1 uM after 21 hrs by flow cytometry; assay type: functional; procedure, shortened: as §1
# L1210 [7] = assay: Toxicity against mouse L1210 cells at 20 uM; assay type: functional, cell-based
SMILES,IC50 (L1210 [1]),inhibition [2],IC50 [3],Activity (L1210 [4]),IC50 (HT-29),Activity (L1210 [5]),Activity (L1210 [6]),Activity (L1210 [7])
O=C1NC(=O)c2c1c1c3ccc(OCc4ccccc4)cc3[nH]c1c1[nH]c3ccncc3c21,1.1 µM,95.9%,0.072 µM,43%,32.4 µM,–,–,–
CN(C)CCN1C(=O)c2c(c3c4cc(O)ccc4[nH]c3c3[nH]c4ccncc4c23)C1=O,2.6 µM,48.9%,–,–,50.9 µM,–,–,–
CN1C(=O)c2c(c3c4ccccc4n([C@@H]4O[C@H](COCc5ccccc5)[C@@H](OCc5ccccc5)[C@H](OCc5ccccc5)[C@H]4OCc4ccccc4)c3c3[nH]c4ccncc4c23)C1=O,> 100 µM,49%,–,–,–,–,–,–
O=C1NC(=O)c2c1c1c3cnccc3[nH]c1c1[nH]c3ccc(OCc4ccccc4)cc3c21,1.5 µM,90.6%,1.32 µM,–,7.6 µM,–,–,–
CN(C)CCN1C(=O)c2c(c3c4cc(OCc5ccccc5)ccc4[nH]c3c3[nH]c4ccncc4c23)C1=O,16.3 µM,17.6%,–,–,19.5 µM,–,–,–
CN1C(=O)c2c(c3c4cnccc4[nH]c3c3[nH]c4cc(OCc5ccccc5)ccc4c23)C1=O,0.6 µM,27%,–,–,2 µM,–,–,–
CC(=O)OC[C@H]1O[C@@H](n2c3ccccc3c3c4c(c5c6c[n+](Cc7ccccc7)ccc6[nH]c5c32)C(=O)N(C)C4=O)[C@H](OC(C)=O)[C@@H](OC(C)=O)[C@@H]1OC(C)=O,14.3 µM,46.5%,–,–,> 100 µM,–,–,–
CN(C)CCN1C(=O)c2c(c3c4cnccc4[nH]c3c3[nH]c4ccccc4c23)C1=O,0.47 µM,49.4%,–,–,3.8 µM,–,–,–
CN1C(=O)c2c(c3c4ccccc4n([C@@H]4O[C@H](CO)[C@@H](O)[C@H](O)[C@H]4O)c3c3[nH]c4cc[n+](Cc5ccccc5)cc4c23)C1=O,12.8 µM,51.4%,–,–,63.7 µM,–,–,–
CN(C)CCN1C(=O)c2c(c3c4cc5c(cc4[nH]c3c3[nH]c4ccncc4c23)OCO5)C1=O,0.195 µM,6.7%,–,–,1.76 µM,62%,–,–
CN1C(=O)c2c(c3c4cc(O)ccc4[nH]c3c3[nH]c4ccncc4c23)C1=O,11.9 µM,38.5%,–,–,> 100 µM,–,–,–
O=C1NC(=O)c2c1c1c3ccccc3[nH]c1c1[nH]c3ccncc3c21,0.6 µM,98.6%,5 µM,–,1.5 µM,–,60%,–
CN1C(=O)c2c(c3c4cnccc4[nH]c3c3[nH]c4cc(O)ccc4c23)C1=O,2.7 µM,66.6%,5 µM,–,16.2 µM,–,–,Active
CN(C)CCN1C(=O)c2c(c3c4cnccc4[nH]c3c3[nH]c4cc(OCc5ccccc5)ccc4c23)C1=O,1.4 µM,32.7%,–,–,2.9 µM,–,–,–
CN1C(=O)c2c(c3c4cc5c(cc4[nH]c3c3[nH]c4ccncc4c23)OCO5)C1=O,0.495 µM,26.7%,–,–,3.35 µM,–,–,–
O=C1NC(=O)c2c1c1c3ccc(O)cc3[nH]c1c1[nH]c3ccncc3c21,3.3 µM,98.7%,0.014 µM,–,> 100 µM,–,–,–
O=C1NC(=O)c2c1c1c3cnccc3[nH]c1c1[nH]c3ccc(O)cc3c21,80.7 µM,99.1%,0.027 µM,–,> 100 µM,–,–,–
